Data as given in ChEMBL document CHEMBL3804796, “Discovery of Novel 3,3-Disubstituted Piperidines as Orally Bioavailable, Potent, and Efficacious HDM2-p53 Inhibitors” (ACS Med Chem Lett, 2016).
pIC50: −log10 of the molar value. In brackets after ≈: the same amount, converted by molar mass. Activity calls are given as the source filed them. The rule behind the calls is not given here.

Assays:
NCI-H292 = assay: Antiproliferative activity against human NCI-H292 cells expressing wild type p53 after 72 hrs by CellTitre-Glo assay; type: functional, cell-based
Summary of the method: (§1)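 Cell lines exposed to compound for 72 h; viability read by CellTiter-Glo and IC50 derived. p53 coding-region mutation status of each line established by direct sequencing.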

UACC-62 = assay: Antiproliferative activity against human UACC62 cells expressing wild type p53 after 72 hrs by CellTitre-Glo assay; type: functional, cell-based; summary of the method: as §1
LOX IMVI = assay: Antiproliferative activity against human LOXIMVI cells expressing wild type p53 after 72 hrs by CellTitre-Glo assay; type: functional, cell-based; summary of the method: as §1
A-375 = assay: Antiproliferative activity against human A375 cells expressing wild type p53 after 72 hrs by CellTitre-Glo assay; type: functional, cell-based; summary of the method: as §1
[1] = biological target: Tumour suppressor p53/oncoprotein Mdm2 (Homo sapiens, UniProt Q00987); assay: Inhibition of human recombinant His-tagged MDM2 (1 to 118 residues) interaction with FAM-tagged p53-based peptide (unknown origin) incubated for 15 mins by fluorescence polarization assay; type: protein assay
Sequence of Tumour suppressor p53/oncoprotein Mdm2 (P04637 whole entry, the tested form may be a part): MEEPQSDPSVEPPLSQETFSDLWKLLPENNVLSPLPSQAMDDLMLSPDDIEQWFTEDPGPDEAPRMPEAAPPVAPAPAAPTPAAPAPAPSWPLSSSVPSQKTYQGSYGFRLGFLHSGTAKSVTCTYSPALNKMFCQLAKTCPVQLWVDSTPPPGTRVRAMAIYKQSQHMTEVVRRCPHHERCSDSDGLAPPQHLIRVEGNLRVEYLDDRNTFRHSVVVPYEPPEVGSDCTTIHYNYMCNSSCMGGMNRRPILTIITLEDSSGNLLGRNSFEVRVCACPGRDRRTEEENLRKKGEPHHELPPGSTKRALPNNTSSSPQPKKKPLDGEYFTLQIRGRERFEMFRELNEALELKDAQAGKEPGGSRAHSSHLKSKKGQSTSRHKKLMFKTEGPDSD
Sequence of Tumour suppressor p53/oncoprotein Mdm2 (Q00987 whole entry, the tested form may be a part): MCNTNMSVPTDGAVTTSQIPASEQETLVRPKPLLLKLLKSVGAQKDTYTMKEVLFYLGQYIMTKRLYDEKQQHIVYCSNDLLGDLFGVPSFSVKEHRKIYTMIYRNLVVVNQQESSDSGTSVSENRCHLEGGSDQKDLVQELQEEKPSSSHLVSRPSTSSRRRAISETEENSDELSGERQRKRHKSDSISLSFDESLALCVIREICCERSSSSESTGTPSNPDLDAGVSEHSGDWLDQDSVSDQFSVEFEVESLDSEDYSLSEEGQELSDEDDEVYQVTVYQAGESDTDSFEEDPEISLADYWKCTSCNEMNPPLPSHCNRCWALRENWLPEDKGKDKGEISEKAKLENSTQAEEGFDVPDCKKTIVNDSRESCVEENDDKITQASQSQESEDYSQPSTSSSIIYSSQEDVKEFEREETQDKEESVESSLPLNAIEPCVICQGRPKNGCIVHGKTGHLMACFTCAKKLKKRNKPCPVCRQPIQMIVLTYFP

[2] = Antiproliferative activity against human SJSA1 cells expressing wild type p53 after 72 hrs by CellTitre-Glo assay; details: SJSA-1, 72 h
[3] = Antiproliferative activity against human HCT116 cells expressing wild type p53 after 72 hrs by CellTitre-Glo assay; type: functional, cell-based; details: HCT-116, 72 h
Summary of the method: (§2)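 Cancer cell lines of known p53 coding-region status (checked by direct sequencing) were exposed to the compound for 72 h. Viability was read with CellTiter-Glo, and the IC50 was taken from these readings.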

SK-UT-1 = assay: Antiproliferative activity against human SK-UT-1 cells harboring mutant p53 after 72 hrs by CellTitre-Glo assay; type: functional, cell-based; details: SK-UT-1, 72 h; summary of the method: as §2
[4] = Antiproliferative activity against p53 null human H1299 cells after 72 hrs by CellTitre-Glo assay; type: functional, cell-based; details: NCI-H1299, 72 h; summary of the method: as §2
SJSA-1 [5] = assay: Induction of apoptosis in human SJSA1 cells assessed as caspase 3/7 activation; type: functional, cell-based
[6] = Permeability from apical to basolateral side in human Caco2 cells; type: ADME, cell-based; details: Caco-2, read-out: permeability
SJSA-1 [7] = assay: Selectivity ratio of IC50 for human SK-UT-1 cells harboring mutant p53 to IC50 for human SJSA1 cells expressing wild type p53; type: functional
Summary of the method: (§3)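 Ratio of two IC50s, each from a 72 h CellTiter-Glo viability assay. p53 coding-region status was confirmed by direct sequencing. The ratio is p53-mutant (SK-UT-1) or p53-null (H1299) IC50 divided by wild-type p53 (SJSA-1 or HCT116) IC50.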

[8] = Solubility of compound in pH 7.4 phosphate buffer; type: physicochemical
Mus musculus [9] = assay: Dose normalized AUC (0 to 24 hrs) in mouse at 1 mg/kg, po administered as single dose; type: ADME, organism-based; details: in vivo
Summary of the method: (§4)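 Single oral dose of 1 mg/kg. Vehicle was 20% HPBCD for mouse and 0.4% HPMC for dog and monkey. Plasma AUC over 0–24 h, dose-normalized, reported in μM·h.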

Rhesus monkey = assay: Dose normalized AUC (0 to 24 hrs) in monkey at 1 mg/kg, po administered as single dose; type: ADME, organism-based, Macaca mulatta; details: in vivo; summary of the method: as §4
HCT-116 = assay: Selectivity ratio of IC50 for p53 null human H1299 cells to IC50 for human HCT116 cells expressing wild type p53; type: functional; summary of the method: as §3
[10] = Clearance in monkey at 1 mg/kg, iv; type: ADME, organism-based, Macaca mulatta; details: rhesus monkey, in vivo
Cytochrome P450 3A4 [11] = biological target: T1, Cytochrome P450 3A4 (Homo sapiens, UniProt P08684); assay: Inhibition of CYP3A4 (unknown origin); type: ADME
T1 sequence (P08684 whole entry): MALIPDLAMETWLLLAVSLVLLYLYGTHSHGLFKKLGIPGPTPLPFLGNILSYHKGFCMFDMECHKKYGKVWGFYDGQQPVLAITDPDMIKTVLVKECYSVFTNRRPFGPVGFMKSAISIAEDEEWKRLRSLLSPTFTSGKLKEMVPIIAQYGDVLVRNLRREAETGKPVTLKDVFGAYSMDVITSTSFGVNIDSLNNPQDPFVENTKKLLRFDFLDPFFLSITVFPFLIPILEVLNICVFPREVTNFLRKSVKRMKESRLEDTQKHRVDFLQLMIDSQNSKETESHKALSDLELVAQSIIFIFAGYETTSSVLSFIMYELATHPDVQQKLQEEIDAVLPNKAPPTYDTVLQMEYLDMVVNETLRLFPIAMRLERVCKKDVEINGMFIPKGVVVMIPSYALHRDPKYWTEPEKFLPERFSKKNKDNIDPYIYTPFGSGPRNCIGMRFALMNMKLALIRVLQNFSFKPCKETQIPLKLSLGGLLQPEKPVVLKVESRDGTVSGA

Cytochrome P450 1A2 = Cytochrome P450 1A2 (Homo sapiens, UniProt P05177); assay: Inhibition of CYP1A2 (unknown origin); type: ADME
Sequence of Cytochrome P450 1A2 (P05177 whole entry): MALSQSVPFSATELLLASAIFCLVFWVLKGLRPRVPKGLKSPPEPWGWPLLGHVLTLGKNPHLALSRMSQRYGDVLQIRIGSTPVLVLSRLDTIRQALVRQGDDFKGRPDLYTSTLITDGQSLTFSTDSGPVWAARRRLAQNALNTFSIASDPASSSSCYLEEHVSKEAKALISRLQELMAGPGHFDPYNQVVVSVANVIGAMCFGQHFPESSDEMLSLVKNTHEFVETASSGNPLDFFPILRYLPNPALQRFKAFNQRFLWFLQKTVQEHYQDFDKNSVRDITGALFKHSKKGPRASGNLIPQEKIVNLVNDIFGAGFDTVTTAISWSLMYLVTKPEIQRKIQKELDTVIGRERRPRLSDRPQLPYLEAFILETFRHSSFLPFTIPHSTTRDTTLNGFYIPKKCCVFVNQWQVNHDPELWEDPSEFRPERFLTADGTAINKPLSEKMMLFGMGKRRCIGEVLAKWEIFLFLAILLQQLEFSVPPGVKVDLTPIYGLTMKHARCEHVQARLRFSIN

hERG (KCNH2) = hERG (KCNH2) (Homo sapiens, UniProt Q12809); assay: Inhibition of human ERG at 6 uM relative to control
Sequence of hERG (KCNH2) (Q12809 whole entry): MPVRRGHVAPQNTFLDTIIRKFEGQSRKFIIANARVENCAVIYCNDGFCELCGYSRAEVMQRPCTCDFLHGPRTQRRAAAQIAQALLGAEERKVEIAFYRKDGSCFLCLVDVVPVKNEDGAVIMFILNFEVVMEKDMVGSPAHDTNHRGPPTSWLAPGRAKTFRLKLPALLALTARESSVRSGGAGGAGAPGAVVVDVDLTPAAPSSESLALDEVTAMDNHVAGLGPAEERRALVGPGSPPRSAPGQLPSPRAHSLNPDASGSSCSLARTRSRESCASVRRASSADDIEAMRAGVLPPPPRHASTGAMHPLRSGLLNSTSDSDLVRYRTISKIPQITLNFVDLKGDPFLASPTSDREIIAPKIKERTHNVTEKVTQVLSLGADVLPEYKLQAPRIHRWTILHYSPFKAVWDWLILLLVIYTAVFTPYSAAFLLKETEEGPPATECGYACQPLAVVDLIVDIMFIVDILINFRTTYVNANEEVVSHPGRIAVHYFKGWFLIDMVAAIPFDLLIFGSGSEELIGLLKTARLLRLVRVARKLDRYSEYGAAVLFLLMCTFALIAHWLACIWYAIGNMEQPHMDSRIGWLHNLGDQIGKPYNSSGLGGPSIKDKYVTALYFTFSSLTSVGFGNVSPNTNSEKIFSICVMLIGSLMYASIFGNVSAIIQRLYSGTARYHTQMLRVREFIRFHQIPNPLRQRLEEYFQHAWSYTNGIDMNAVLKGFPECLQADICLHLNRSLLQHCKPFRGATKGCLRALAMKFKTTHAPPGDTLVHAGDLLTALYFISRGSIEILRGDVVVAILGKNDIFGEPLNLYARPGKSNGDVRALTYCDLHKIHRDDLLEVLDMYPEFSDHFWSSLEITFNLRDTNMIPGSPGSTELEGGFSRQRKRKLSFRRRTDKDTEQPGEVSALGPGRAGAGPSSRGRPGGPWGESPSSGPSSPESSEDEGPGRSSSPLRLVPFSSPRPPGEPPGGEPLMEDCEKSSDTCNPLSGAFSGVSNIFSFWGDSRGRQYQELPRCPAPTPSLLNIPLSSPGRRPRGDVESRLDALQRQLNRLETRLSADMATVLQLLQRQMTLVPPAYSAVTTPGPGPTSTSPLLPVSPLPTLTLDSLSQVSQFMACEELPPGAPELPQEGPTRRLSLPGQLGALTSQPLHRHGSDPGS
Summary of the method: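 hERG inhibition measured by voltage clamp at 6 μM compound.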

Cytochrome P450 3A4 [12] = biological target: T1, Cytochrome P450 3A4; assay: Time dependent inhibition of CYP3A4 (unknown origin); type: ADME
Mus musculus [13] = assay: Toxicity in nude mouse xenografted with human SJSA1 cells assessed as body weight loss at 50 to 200 mg/kg, po qd administered with cycle of 3 days on, 4 days off for 30 days; type: organism-based, SJSA-1; details: in vivo
Summary of the method: (§5)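 Nude mice bearing SJSA-1 osteosarcoma xenografts, n = 5 per group. Dosing was oral in 20% HPBCD, either continuous daily at 100 and 200 mpk or intermittent (daily for 3 days on, 4 days off). Body weight was compared against a vehicle-control group.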

Mus musculus [14] = assay: Toxicity in nude mouse xenografted with human SJSA1 cells assessed as body weight loss at 100 to 200 mg/kg, po qd continuously for 30 days; type: organism-based, SJSA-1; details: in vivo, 720 h; summary of the method: as §5
MES-SA = assay: Antiproliferative activity against human MES-SA cells expressing wild type p53 after 72 hrs by CellTitre-Glo assay; type: functional, cell-based; summary of the method: as §1
CAKI-1 = assay: Antiproliferative activity against human Caki1 cells expressing wild type p53 after 72 hrs by CellTitre-Glo assay; type: functional, cell-based; summary of the method: as §1
CWR22R = assay: Antiproliferative activity against human 22Rv1 cells expressing wild type p53 after 72 hrs by CellTitre-Glo assay; type: functional, cell-based; summary of the method: as §1
LNCaP = assay: Antiproliferative activity against human LNCAP cells expressing wild type p53 after 72 hrs by CellTitre-Glo assay; type: functional, cell-based; summary of the method: as §1
MCF7 = assay: Antiproliferative activity against human MCF7 cells expressing wild type p53 after 72 hrs by CellTitre-Glo assay; type: functional, cell-based; summary of the method: as §1
ZR-75-1 = assay: Antiproliferative activity against human ZR-75-1 cells expressing wild type p53 after 72 hrs by CellTitre-Glo assay; type: functional, cell-based; summary of the method: as §1
BC1 = assay: Antiproliferative activity against human BC1 cells expressing wild type p53 after 72 hrs by CellTitre-Glo assay; type: functional, cell-based; summary of the method: as §1
DOHH-2 = assay: Antiproliferative activity against human DOHH2 cells expressing wild type p53 after 72 hrs by CellTitre-Glo assay; type: functional, cell-based; summary of the method: as §1
MOLT-3 = assay: Antiproliferative activity against human MOLT3 cells expressing wild type p53 after 72 hrs by CellTitre-Glo assay; type: functional, cell-based; summary of the method: as §1
CESS = assay: Antiproliferative activity against human CESS cells expressing wild type p53 after 72 hrs by CellTitre-Glo assay; type: functional, cell-based; summary of the method: as §1
KU812 = assay: Antiproliferative activity against human KU812 cells expressing wild type p53 after 72 hrs by CellTitre-Glo assay; type: functional, cell-based; summary of the method: as §1
CMLT1 = assay: Antiproliferative activity against human CMLT1 cells expressing wild type p53 after 72 hrs by CellTitre-Glo assay; type: functional, cell-based; summary of the method: as §1
MOLM-13 = assay: Antiproliferative activity against human MOLM13 cells expressing wild type p53 after 72 hrs by CellTitre-Glo assay; type: functional, cell-based; summary of the method: as §1
NALM-6 = assay: Antiproliferative activity against human NALM6 cells expressing wild type p53 after 72 hrs by CellTitre-Glo assay; type: functional, cell-based; summary of the method: as §1

For `CCC[C@H]1N(C(=O)c2cnccc2C(F)(F)F)CCC[C@@]1(Oc1csc(C(F)(F)F)c1)C(=O)N1CCN(c2ccccc2OCCCC(=O)O)CC1`, the Activity (NCI-H292) was “Active”, the Activity (UACC-62) was “Active” and the Activity (LOX IMVI) was “Active”. For the same compound, the Activity (A-375) was “Active”, the pIC50 [1] was 8.15 and the pIC50 [2] was 7.10. For the same compound, the pIC50 [3] was 6.74, the pIC50 (SK-UT-1) was < 4.30 and the pIC50 [4] was < 4.30. The pIC50 (SJSA-1 [5]) was 7.05, the Papp A→B [6] was 18 ×10⁻⁶ cm/s and the “Ratio IC50” value (SJSA-1 [7]) was >500. For the same compound, the solubility [8] was 100 µM (≈ 75.7 µg/mL), the AUC/dose (Mus musculus [9]) was 0.1 µM·h and the AUC/dose (Rhesus monkey) was 0.2 µM·h. The “Ratio IC50” value (HCT-116) was >500, the clearance [10] was 23 mL/min/kg and the pIC50 (Cytochrome P450 3A4 [11]) was < 4.30. The pIC50 (Cytochrome P450 1A2) was < 4.30, the inhibition at 6 µM (hERG (KCNH2)) was 20% and the TDI (Cytochrome P450 3A4 [12]) was “Active”. For the same compound, the Activity (Mus musculus [13]) was “Non-toxic”, the Activity (Mus musculus [14]) was “Non-toxic” and the Activity (MES-SA) was “Active”. The Activity (CAKI-1) was “Active”, the Activity (CWR22R) was “Active” and the Activity (LNCaP) was “Active”. The Activity (MCF7) was “Active”, the Activity (ZR-75-1) was “Active” and the Activity (BC1) was “Active”. The Activity (DOHH-2) was “Active”, the Activity (MOLT-3) was “Active” and the Activity (CESS) was “Active”. The Activity (KU812) was “Active”, the Activity (CMLT1) was “Active” and the Activity (MOLM-13) was “Active”. The Activity (NALM-6) was “Active”.
